# Hits are enriched below; roughly 1.4% of the tested compounds scored in any of these assays.
# PG9 Ab binder: PG9 antibody binding by small molecule; TR-FRET gp120-PG9 antibody binding; 0.43% of 360,000 active; inhibition, % at 6.7 µM; in the data active = inhibition above about 8.5%
# NR1D1 modulator: Rev-erb alpha (human) modulation; activity, % at 10 µM; Rev-erbα–FITC-DNA binding, fluorescence polarization, 90 min; 0.79% of 370,000 active;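 active = activity above about 14%, limit read from the data; passing the limit was not always enough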
# NR2E3 ag-1: activates human photoreceptor nuclear receptor NR2E3; Q9Y5X4; inhibition of corepressor binding, % at 4.78 µM; AID 2300; 0.12% of 320,000 active; GST-NR2E3/biotin-RetCOR TR-FRET, 1536-well;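 active = percent inhibition above the cutoff of mean plus 3 SD of all tested compounds, set per screening campaign, cut at about 20% in these data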
# Target sequence (Q9Y5X4 whole entry, looked up): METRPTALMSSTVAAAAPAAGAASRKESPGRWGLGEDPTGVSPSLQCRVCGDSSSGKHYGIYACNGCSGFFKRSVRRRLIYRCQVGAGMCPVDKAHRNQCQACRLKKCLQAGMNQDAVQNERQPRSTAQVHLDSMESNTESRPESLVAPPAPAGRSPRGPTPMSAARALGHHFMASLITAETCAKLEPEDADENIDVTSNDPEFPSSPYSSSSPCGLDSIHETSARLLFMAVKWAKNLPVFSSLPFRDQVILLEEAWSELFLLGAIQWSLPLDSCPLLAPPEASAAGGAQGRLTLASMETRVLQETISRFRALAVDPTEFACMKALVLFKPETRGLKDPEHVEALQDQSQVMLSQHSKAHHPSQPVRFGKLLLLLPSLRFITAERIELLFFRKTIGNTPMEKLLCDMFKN
#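 Assay system: NR2E3–RetCOR corepressor complex. Quantity: 1.35 nM GST-NR2E3. Buffer or medium: pH 7.5 Tris-based buffer. Reagent: biotinylated RetCOR corepressor at 7 nM final. Schedule: 5 h at 4 °C. Detection: TR-FRET, emission read at 617 and 671 nm. Replicates: one well per compound, singlicate testing.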
# NR2E3 ag-2: human photoreceptor-specific nuclear receptor agonism. inhibition of corepressor binding, % at 3.98 µM. 0.35% of 360,000 active. AID 602229. Q9Y5X4. CHO-S Gal4-NCOR/VP16-NR2E3 two-hybrid, luciferase;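 active = inhibition above the mean of all tested compounds plus 3 SD, cut at about 70% in these data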;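 also: higher means lower luciferase signal from less NR2E3 corepressor binding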
# NR2E3 ag conf: NR2E3 agonism confirmed in two-hybrid assay; CHO-S mammalian two-hybrid NR2E3-NCOR, luciferase luminescence; shares compounds with NR2E3 ag-2; 51% of 2,300 active; inhibition, % at 3.98 µM;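 active = average inhibition above a cutoff equal to the mean inhibition of all tested compounds plus one SD, cut at about 70% in these data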
# VP16 counter: GAL4-VP16 reporter inhibition in NR2E3 agonist counterscreen. shares compounds with NR2E3 ag-2. CHO-S GAL4-VP16 luciferase reporter, luminescence. inhibition, % at 3.98 µM. 29% of 2,300 active. AID 624379;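 active = mean inhibition above a cutoff equal to the average over all tested compounds plus one standard deviation, cut at about 70% in these data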;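 also: luciferase from a UAS reporter driven by GAL4-VP16 transactivation; higher means less reporter light so more repression of VP16 activity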
# A number is an active result; 0 = inactive; - = no result shown.
SMILES,PG9 Ab binder,NR1D1 modulator,NR2E3 ag-1,NR2E3 ag-2,NR2E3 ag conf,VP16 counter
O=C(NC(c1cccnc1)C(F)(F)F)c1cc(COc2ccc3c(c2)CCCC3)on1 (stereo unspecified),0,0,0,96,97,79
Clc1ccc(-n2ncc3c(N4CCCCCC4)ncnc32)cc1,0,0,0,86.5,83.2,0
C=C(C)C1CCC2(C(=O)O)CCC3(C)C(CCC4C5(C)C(C=O)C(O)C(C)(C)C5CCC43C)C12 (stereo unspecified),0,0,0,76,0,0
Cc1cc(C)c(S(=O)(=O)/N=C2\C=C(Nc3ccc(C(=O)O)cc3)C(=O)c3ccccc32)c(C)c1,0,0,0,111.6,100.2,98.0
Cc1ccc(NC(=O)c2ccccc2NS(=O)(=O)c2ccc(F)cc2)cc1S(=O)(=O)N1CCCCC1,0,0,0,89,98,92
CCOc1ccc(NS(=O)(=O)c2ccc(C(=O)N3CCCCC3)cc2)cc1,0,0,0,0,0,0
O=C(Cc1ccccc1)NC1CCCCN(Cc2cccc(Cl)c2)C1=O (stereo unspecified),-,0,-,-,-,-
Clc1cccc(Cl)c1CON/C=N/c1ncnc2sccc12,0,0,0,0,0,0
CC(C)(C)c1ccc(CSc2nc(N)cc(=O)[nH]2)cc1,-,-,0,96,76,0
Cc1ccc(-c2cc(C(=O)NN=Cc3ccc(N(C)C)cc3)[nH]n2)cc1C,-,0,-,-,-,-
CN1OC[C@@H]2CN[C@H](c3ccc(-c4cc5ccccc5o4)cc3)C[C@@H]21,-,-,-,91.5,78.5,0
O=C(N[C@@H]1CCCc2c1cnn2-c1ccc(F)cc1F)c1ccccn1,-,0,-,-,-,-
O=C(c1cncc(Br)c1)N1CCCc2ccccc21,0,0,0,74,0,0
Cc1cc(C)nc(NS(=O)(=O)c2ccc(N/C=C\C(=O)c3ccc(Cl)cc3)cc2)n1,0,0,0,0,-,-
CCn1c(SCC(=O)Nc2ccccc2-c2ccccc2)nnc1-c1cnccn1,-,0,-,-,-,-
O=C(NCCN1CCOCC1)c1cc(-c2ccc(Br)cc2)on1,0,0,0,0,-,-
COC(=O)c1cc(-c2ccc(C)c3ccccc23)c(=O)n2c1CCC2,-,0,-,-,-,-
CCOc1cc(CNc2ccc3c(c2)OCCO3)cc(Br)c1OCC,0,0,0,0,0,0
Nc1nnnn1/N=C/C(Br)=C/c1ccccc1,0,0,0,0,0,0
C=CC(=O)N1C/C(=C/c2ccc(F)cc2)C(=O)/C(=C\c2ccc(F)cc2)C1,0,0,-,0,0,0
COc1ccc(-n2cnnc2SCC(=O)Nc2cc(C(C)(C)C)nn2-c2ccccc2)cc1,0,0,0,0,0,0
COc1ccc(Cc2nc3ccccc3n2CC(=O)N/N=C/c2ccc(O)cc2)cc1OC,0,0,0,0,-,-
O=Cc1ccccc1C=O,-,0,-,-,-,-
CN(C)c1cccc(/C=C2\CC3(OC(=O)c4cccc(F)c4)CCCN2C3)c1 (stereo unspecified),-,0,-,-,-,-
COc1cc(NC(=O)C2CCCN(S(=O)(=O)c3ccc(Br)s3)C2)cc(OC)c1 (stereo unspecified),-,0,-,-,-,-
SMILES,PG9 Ab binder,NR1D1 modulator,NR2E3 ag-1,NR2E3 ag-2,NR2E3 ag conf,VP16 counter
Cc1ccc(-n2nc3c(=O)n(CCCC(=O)NCc4cccc(F)c4)nc(C)c3c2C)cc1,0,0,0,0,0,0
Cc1ccc(NC(=O)C2CCN(S(=O)(=O)c3ccc4c(c3)NC(=O)C(C)S4)CC2)cc1C (stereo unspecified),0,0,0,74,93,73
CC(=O)Nc1ccc(S(=O)(=O)NCCSCc2c(Cl)cccc2Cl)cc1,0,0,0,0,71,0
CCNC(=O)N(C)[C@H]1C[C@H]2c3[nH]c4cccc(-c5cccc(F)c5)c4c3CCN2C(=O)[C@H]1[C@H](C)O,-,0,-,-,-,-
Cc1ccc(S(=O)(=O)N(C(=O)c2ccncc2)c2ccc3oc4c(c3c2)CCCC4)cc1[N+](=O)[O-],0,0,0,0,-,-
COc1cccc(-c2nn(-c3ccccc3)cc2C(=O)OCC(=O)Nc2ncc(Cl)cc2Cl)c1,0,0,0,0,-,-
COC(=O)C/C=C/[C@H](C)[C@@H](NC(=O)C(F)(F)F)c1ccccc1Br,-,0,-,-,-,-
CN(C)CCCNS(=O)(=O)c1ccc(NC2CCCCCC2)c([N+](=O)[O-])c1,0,0,0,0,0,0
